STAT3 activator: increases IL-6 driven STAT3 reporter signal; U3A cells, IL-6 STAT3-luciferase reporter, luminescence; 100% = signal with IL-6 EC80 alone; activation (% of control), % at 5.6 µM; 190,000 compounds, 0.91% hits;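 active = activation above the screen-wide mean of compound activation plus 3 SD, cut at about 130% in these data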;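 also: 0% = background luminescence of wells with medium and substrate only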
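Test system: human U3A cells carrying STAT3-luciferase construct; control set: IL-6-only wells as 100% reference; timing: compound pre-incubation 1 h before IL-6, then 6 h stimulation at 37 °C; also added: IL-6 stimulus at 33 ng/mL final; evaluation: % activation versus median of IL-6-stimulated wells; detection: reporter luminescence signal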
PERK inhibitor: inhibitors of human PERK kinase | AID 1416 | 220,000 compounds, 0.17% hits | CHO PERK-DD fusion, SEAP luminescence translation reporter | inhibition, % at 5.6 µM;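 active = inhibition above the mean inhibition of all tested compounds plus 3 SD, set separately per screening campaign, cut at about 2.9% in these data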;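 also: PERK kinase domain activated by AP20187 dimerizer at 100 nM; 0% = DMSO with dimerizer and 100% = rapamycin at 8.4 µM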
PolyA inhibitor: blocks polyadenylation in yeast reporter cells; S. cerevisiae SKY197-pL101 polyadenylation reporter, beta-gal luminescence; efflux-impaired pdr1/pdr3 knockout yeast; score 100 = 6 SD above DMSO; activity score, % at 12 µM; 300,000 compounds, 0.02% hits; AID 1875;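 active = lowest replicate activity score at least 50, where 100 means six control SD above control mean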;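 also: yeast exposed to compound for 9 h at 30 °C; higher score means more reporter readthrough which indicates perturbed polyadenylation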
Hsp70 activator: Hsp70 transcriptional activation, primary screen. 200,000 compounds, 0.04% hits. activation, % at 10 µM. HeLa Hsp70 promoter luciferase reporter, luminescence; scaled: vehicle 0, proteasome-inhibitor control 100%;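 active = activation above the mean across all tested compounds plus 3 SD, cutoff set per campaign, cut at about 5.5% in these data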;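 also: 100% = MG132 at 30 µM as the positive control and 0% = DMSO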
AHR activator: activators of human aryl hydrocarbon receptor. activation, % at 5 µM. P35869. 320,000 compounds, 2.5% hits. AHR-responsive luciferase reporter cells, luminescence; in the data active = activation above about 47%;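 also: 0% = vehicle wells and 100% = reference agonist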
Target sequence (P35869 whole entry, looked up): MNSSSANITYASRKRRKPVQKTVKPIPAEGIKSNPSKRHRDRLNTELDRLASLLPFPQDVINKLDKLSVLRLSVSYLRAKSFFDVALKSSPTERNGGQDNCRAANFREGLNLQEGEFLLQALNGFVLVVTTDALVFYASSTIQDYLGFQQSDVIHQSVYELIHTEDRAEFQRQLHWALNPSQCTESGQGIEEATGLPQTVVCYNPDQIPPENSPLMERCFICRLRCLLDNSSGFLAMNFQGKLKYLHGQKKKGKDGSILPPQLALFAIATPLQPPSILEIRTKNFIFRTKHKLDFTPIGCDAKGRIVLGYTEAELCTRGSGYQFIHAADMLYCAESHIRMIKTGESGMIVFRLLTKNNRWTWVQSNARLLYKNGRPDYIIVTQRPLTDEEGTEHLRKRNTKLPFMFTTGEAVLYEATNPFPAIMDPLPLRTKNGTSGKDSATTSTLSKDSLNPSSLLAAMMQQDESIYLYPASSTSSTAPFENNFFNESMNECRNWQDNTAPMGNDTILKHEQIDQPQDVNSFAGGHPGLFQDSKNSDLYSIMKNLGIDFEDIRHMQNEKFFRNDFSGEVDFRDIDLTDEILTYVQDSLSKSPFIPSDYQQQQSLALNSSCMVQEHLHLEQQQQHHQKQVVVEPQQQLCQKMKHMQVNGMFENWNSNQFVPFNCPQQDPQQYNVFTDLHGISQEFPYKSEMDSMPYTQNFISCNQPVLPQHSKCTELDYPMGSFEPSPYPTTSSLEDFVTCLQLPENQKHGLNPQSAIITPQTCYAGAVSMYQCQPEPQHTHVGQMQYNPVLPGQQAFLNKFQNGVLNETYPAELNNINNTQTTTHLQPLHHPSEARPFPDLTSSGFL
HSF1 inhib: HSF1 inhibition; NIH3T3-HGL HSE-luciferase, MG132-induced, luminescence 8 h; hits give low values; activity change, negative = inhibition, % at 7.5 µM (by protocol); 300,000 compounds, 0.77% hits; AID 2098;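 active = more than half of replicate wells show activity change below -50%, luminescence cut by over half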;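 also: luciferase reports HSF-1 transcriptional activity via heat shock element; 0% = median of DMSO wells and -100% = zero luminescence signal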
* hit, by the source's call; . = no result given. In the library only some 3.6% were active in any assay of this set; here they are far more common.

SMILES | STAT3 activator | PERK inhibitor | PolyA inhibitor | Hsp70 activator | AHR activator | HSF1 inhib
CCOC(=O)C1=C(C)NC(=O)NC1c1ccc(N2CCC(c3ccccc3)=N2)cc1 (configuration not stated) | 108.3 | 0.8 | -4.7 | 0.4 | 57.0* | 27.0
CCc1noc(C)c1C(=O)Nc1sc(C(=O)N(C)C)c(C)c1C#N | . | . | -17.3 | . | 2.0 | 0.2
Cc1cccc2c(C(=O)N3CCN(c4ccccn4)CC3)cc(-c3cccc(Br)c3)nc12 | . | . | -11.2 | . | 16.0 | -79.2*
CCc1ccc2[nH]c(C(=O)Nc3ccc(Br)c(C)n3)cc2c1 | . | . | 1.9 | . | . | 11.1
O=C(NCCc1csc(-c2cccnc2)n1)c1cccc2ccccc12 | 91.7 | 0.6 | -9.7 | -0.3 | 57.1* | -5.0
CC(C)n1c(O)c(/C=C2\C=NN=C2c2ccccc2)sc1=S | . | 1.5 | -8.0 | . | 63.6* | 1.5
CN(CC(=O)Nc1ccc(F)cc1)C(=O)C1CCN(C(=O)Nc2ccccc2)CC1 | . | . | . | . | -0.3 | .
COc1ccc(-n2cc(-c3ccc(Cl)cc3)[nH]c2=S)cc1 | . | 0.3 | -14.0 | . | 41.6 | 18.4
COc1cc(OC)cc(-c2cc(N)n(S(=O)(=O)Cc3ccccc3)n2)c1 | 98.9 | 0.1 | 2.2 | -0.2 | 62.9* | 9.0
CC(C)CN1C(=O)C(=O)N(CC(=O)N2CCN(c3ccccc3)CC2)C1=O | . | . | -6.5 | . | -0.1 | -2.0
CC1(C)C2CCC1(CS(=O)(=O)NCc1ccc(C(F)(F)F)cc1)C(=O)C2 (configuration not stated) | . | . | -4.7 | . | 3.5 | -2.3
O=C1C=C(c2ccc(Cl)c(C(F)(F)F)c2)C[C@@H](c2ccc(Cl)cc2)C1 | . | . | . | . | 0.4 | .
CS(=O)(=O)c1ccc(Cl)c(NC(=O)c2cc(S(=O)(=O)N3CCOCC3)ccc2N2CCCC2)c1 | . | . | 17.9 | . | 0.3 | 1.3
CCc1cc2c(=O)c(-c3nc(C)cs3)coc2cc1O | . | -0.5 | -16.1 | . | 60.2* | 20.6
Cn1ncc(Cl)c1C(=O)NCc1ccc(Cl)cc1 | 90.2 | -0.1 | 9.4 | -0.2 | -0.3 | -11.1
CC1=CC(=O)c2ccccc2C1=O | 118.1 | -1.4 | 24.0 | 0.0 | 21.9 | -1.5
COc1ccccc1NC(=O)Cn1nnc(C(=O)NCCc2ccccc2)c1N | 98.6 | 0.5 | 5.3 | -0.1 | 31.2 | 6.9
C=CCNc1cc(C)oc(=O)c1C(=O)CCC | 109.7 | 0.5 | -13.5 | -0.1 | 1.7 | -68.0*
COc1cc(SC#N)ccc1N=Cc1c(C)[nH]n(-c2ccc(C)c(C)c2)c1=O | 99.6 | 0.0 | -5.7 | -0.3 | 16.1 | 2.7
CCOc1ccc(N2CC(C(=O)NCC(=O)Nc3ccc(F)c(F)c3F)CC2=O)cc1 (configuration not stated) | . | . | . | . | -0.3 | .
COc1ccc(Br)cc1C(=O)Nc1ccc(O)cc1 | 85.4 | 0.8 | 11.3 | -0.2 | 42.0 | 2.4
CCOC(=O)N1CCN(c2c(-c3ccc(C)cc3)c(=O)c2=O)CC1 | 91.4 | 0.0 | 5.5 | -0.1 | -4.8 | -3.6
O=C(Cc1ccc(S(=O)(=O)N2CCOCC2)s1)Nc1cc(Cl)ccc1Cl | . | . | . | . | 91.7* | .
Cn1c(C(=O)NN)cc2cc(OCc3ccccc3)ccc21 | . | . | -4.9 | . | 5.5 | -84.3*
Oc1ccc(Cl)cc1C1=NNC(c2ccc(Cl)cc2)C1 (configuration not stated) | 105.4 | 0.5 | -18.6 | -0.4 | 76.9* | 18.5
SMILES | STAT3 activator | PERK inhibitor | PolyA inhibitor | Hsp70 activator | AHR activator | HSF1 inhib
COc1ccc(NC(=O)c2nc[nH]c2C(=O)NCc2ccccc2)cc1 | . | . | -14.0 | . | 4.9 | 4.5
O=C(N/N=C/c1c[nH]c2ccccc12)c1sc2ccccc2c1Cl | 115.5 | -0.5 | 15.9 | -0.1 | 50.0* | -14.7
O=C(Oc1ccccc1/C=C\C(=O)c1cc2ccccc2o1)c1ccccc1 | 106.9 | 0.6 | -14.5 | -0.1 | 67.8* | 288.6
Nc1nc(CSC(=S)N2CCCCC2)nc(Nc2ccccc2)n1 | 123.1 | 1.5 | -5.3 | -0.1 | 23.1 | -81.0*
CCN1C(=O)C(CC(=O)Nc2ccc(OC)cc2)N(Cc2ccc(OC)c(OC)c2)C1=S (configuration not stated) | . | -1.8 | -12.2 | . | -0.3 | -4.5
CCOc1c(OC(C)=O)ccc(/C=C/c2ccc3cccc(OC(C)=O)c3n2)c1[N+](=O)[O-] | 113.1 | 1.1 | -16.0 | -0.2 | 10.2 | 16.2
Cc1cccnc1NC(=O)c1sc2ccccc2c1Cl | . | . | -6.4 | . | 69.2* | 24.1
CC(=O)NC(c1ccc(C(C)C)cc1)c1ccc2cccnc2c1O (configuration not stated) | . | . | 6.5 | . | 0.3 | -51.6*
COc1ccc(-c2[nH]c(-c3cccc(OC)c3)nc2SCC(=O)NC2CCCC2)cc1 | 107.3 | -0.2 | 0.5 | -0.2 | 64.6* | 1.0
Cc1ccc(CN2C(=O)C(Cc3ccccc3)Nc3ncnc(N4CCN(c5ccccc5)CC4)c32)cc1 (configuration not stated) | . | . | 1.3 | . | 2.1 | 6.4
CC(=O)Nc1ccc(NC(=O)c2nc(S(=O)(=O)Cc3ccccc3)ncc2Cl)cc1 | . | . | -4.2 | . | 1.2 | -93.6*
CC(C)CCNC(=O)CN(C(=O)CCC(=O)Nc1nccs1)c1ccc2c(c1)OCCO2 | . | . | 3.7 | . | -2.4 | -61.7*
CN(Cc1cccc(F)c1)C(=O)c1ccc(S(=O)(=O)N2CCOCC2)cc1 | . | . | . | . | 0.0 | .
Cc1cc(N2CCN(C)CC2)nc2ccc(NC(=O)c3cccnc3Cl)cc12 | 100.8 | -0.5 | -8.6 | -0.2 | 4.1 | -58.9*
CC(=O)c1ccc(S(=O)(=O)N2CCN(C(C)=O)CC2)cc1 | 109.3 | 0.4 | -11.9 | 0.3 | -0.2 | -9.4
Cn1c(Cn2c(=O)sc3ccccc32)nnc1SCC(=O)Nc1ccccc1 | 99.5 | 0.8 | -12.4 | -0.3 | 9.1 | 0.5
Cc1nc(-c2ccncc2)sc1C(=O)Nc1ccc(Br)cc1 | 81.9 | 0.9 | -6.2 | -0.1 | 62.0* | 2.2
Cc1ccc(NCC(=O)N/N=C/c2ccncc2)cc1 | 100.7 | 0.3 | 2.4 | -0.4 | 64.2* | -3.2
Cc1ccc(-n2c(C)cc(/C=c3/sc4nc5ccccc5n4c3=O)c2C)cc1 | 49.6 | 0.0 | 1.1 | -0.4 | -0.9 | -81.8*
CCOC(=O)c1c(C)[nH]c(C)c1C=O | 89.4 | 0.2 | 4.7 | -0.1 | 27.1 | 0.6
CCC(=N\NC(=O)COc1ccccc1OC)/C(CC)=N/NC(=O)COc1ccccc1OC | . | . | . | . | 2.2 | .
CC(C)(C)OC(=O)N1CCC(c2c(C(=O)N3CCN(C(=O)c4ccco4)CC3)cnn2-c2ccc(F)cc2F)CC1 | . | . | 3.6 | . | 2.6 | -0.1
COc1cccc(C(=O)Cn2c(=N)n(C)c3ccccc32)c1 | 65.6 | -0.4 | -7.9 | -0.3 | 51.7* | 25.4
CCc1ccc2[nH]c(C(=O)Nc3ccc4c(c3)OCO4)cc2c1 | . | -0.4 | -26.3 | . | 72.2* | 20.6
CN(c1ccc(O)cc1)c1nc(-c2cccs2)cs1 | 101.2 | 1.2 | -17.3 | 0.2 | 47.2* | -0.6
O=C(Cn1nc(-c2ccccc2)ccc1=O)NCc1ccc2c(c1)OCO2 | 102.0 | 0.4 | 1.0 | -0.3 | 67.8* | -7.2
COc1ccc(-c2nsc3c(N4CCCC4)ncnc23)cc1 | 60.4 | 0.9 | 10.8 | -0.3 | -0.7 | -55.0*
Cc1ccc(CNC(=O)/C=C/c2ccccc2Cl)cc1 | 112.0 | 3.0* | -7.9 | -0.2 | -0.3 | 10.4
COC(=O)c1ccc(CNC(=O)C23CC4CC(CC(C4)C2)C3)cc1 | . | . | -14.4 | . | 0.7 | 3.3
